{"source": "ChEMBL document CHEMBL4020842", "about": "“Discovery of N1-(4-((7-Cyclopentyl-6-(dimethylcarbamoyl)-7 H-pyrrolo[2,3- d]pyrimidin-2-yl)amino)phenyl)- N8-hydroxyoctanediamide as a Novel Inhibitor Targeting Cyclin-dependent Kinase 4/9 (CDK4/9) and Histone Deacetlyase1 (HDAC1) against Malignant Cancer” (J Med Chem, 2018)", "key": {"[1]": {"tested_on": "A549", "assay": "Induction of apoptosis in human A549 cells assessed as live cells at 1 uM after 48 hrs by annexin V-FITC/propidium iodide staining based flow cytometry (reference value: 92.7%)", "type": "functional"}, "[2]": {"tested_on": "A549", "assay": "Induction of apoptosis in human A549 cells assessed as necrotic cells at 10 uM after 48 hrs by annexin V-FITC/propidium iodide staining based flow cytometry (reference value: […]%)", "type": "functional"}, "[3]": {"tested_on": "NCI-H460", "assay": "Induction of apoptosis in human NCI-H460 cells assessed as early apoptotic cells at 10 uM after 48 hrs by annexin V-FITC/propidium iodide staining based flow cytometry (reference value: 0.11%)", "type": "functional"}, "[4]": {"tested_on": "T47D", "assay": "Induction of apoptosis in human T47D cells assessed as necrotic cells at 5 uM after 48 hrs by annexin V-FITC/propidium iodide staining based flow cytometry (reference value: 0.8%)", "type": "functional"}, "[5]": {"tested_on": "T47D", "assay": "Induction of apoptosis in human T47D cells assessed as late apoptotic cells at 10 uM after 48 hrs by annexin V-FITC/propidium iodide staining based flow cytometry (reference value: 6.16%)", "type": "functional"}, "[6]": {"tested_on": "MDA-MB-231", "assay": "Induction of apoptosis in human MDA-MB-231 cells assessed as early apoptotic cells at 5 uM after 48 hrs by annexin V-FITC/propidium iodide staining based flow cytometry (reference value: 0.4%)", "type": "functional"}, "[7]": {"tested_on": "MDA-MB-231", "assay": "Induction of apoptosis in human MDA-MB-231 cells assessed as late apoptotic cells at 10 uM after 48 hrs by annexin V-FITC/propidium iodide staining based flow cytometry (reference value: 1.53%)", "type": "functional"}, "[8]": {"tested_on": "A549", "assay": "Cytotoxicity against human A549 cells assessed as reduction in cell viability after 72 hrs by CCK8 assay", "type": "functional, cell-based", "conditions": "A549, 72 h"}, "[9]": {"tested_on": "A549", "assay": "Cell cycle arrest in human A549 cells assessed as accumulation at G2 phase at 2.5 to 10 uM after 24 hrs by propidium iodide staining based flow cytometry", "type": "functional", "method_in_brief": "(§1)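 Cells were exposed for 24 h to a range of concentrations (625 nM, 2.5 and 10 µM), with DMSO vehicle as control. They were then stained with propidium iodide and analysed by flow cytometry to obtain the percentages of cells in G0/G1, S and G2 phases.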"}, "[10]": {"tested_on": "MDA-MB-231", "assay": "Cell cycle arrest in human MDA-MB-231 cells assessed as accumulation at G2 phase at 2.5 to 10 uM after 24 hrs by propidium iodide staining based flow cytometry", "type": "functional", "method_in_brief": "as §1"}, "[11]": {"molecular_target": "Cyclin-dependent kinase 5/CDK5 activator 1 (Homo sapiens) (UniProt Q00535+Q15078)", "sequence (Q00535 whole entry)": "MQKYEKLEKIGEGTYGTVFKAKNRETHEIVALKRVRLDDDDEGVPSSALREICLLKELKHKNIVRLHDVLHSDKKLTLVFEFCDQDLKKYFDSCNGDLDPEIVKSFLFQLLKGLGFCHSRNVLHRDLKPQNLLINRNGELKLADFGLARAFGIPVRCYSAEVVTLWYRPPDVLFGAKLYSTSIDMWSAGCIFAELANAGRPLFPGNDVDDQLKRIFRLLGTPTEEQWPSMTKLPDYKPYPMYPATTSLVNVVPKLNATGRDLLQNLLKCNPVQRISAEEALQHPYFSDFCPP", "sequence (Q15078 99-307 partner limits assumed)": "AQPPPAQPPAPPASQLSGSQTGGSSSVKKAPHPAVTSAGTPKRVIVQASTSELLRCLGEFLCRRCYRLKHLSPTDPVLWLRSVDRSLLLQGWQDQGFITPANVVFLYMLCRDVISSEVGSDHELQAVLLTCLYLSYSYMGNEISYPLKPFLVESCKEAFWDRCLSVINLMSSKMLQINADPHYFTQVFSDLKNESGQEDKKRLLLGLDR", "assay": "Inhibition of recombinant human full length N-terminal 6His-tagged CDK5/N-terminal GST-tagged p35 co-expressed in baculovirus infected sf21 cells at 1 uM using histone H1 substrate in presence of [gamma33P]ATP after 10 mins by scintillation counting method relative to control"}, "[12]": {"molecular_target": "Aurora-C/INCENP (Homo sapiens, UniProt Q9NQS7+Q9UQB9)", "sequence (Q9UQB9 whole entry)": "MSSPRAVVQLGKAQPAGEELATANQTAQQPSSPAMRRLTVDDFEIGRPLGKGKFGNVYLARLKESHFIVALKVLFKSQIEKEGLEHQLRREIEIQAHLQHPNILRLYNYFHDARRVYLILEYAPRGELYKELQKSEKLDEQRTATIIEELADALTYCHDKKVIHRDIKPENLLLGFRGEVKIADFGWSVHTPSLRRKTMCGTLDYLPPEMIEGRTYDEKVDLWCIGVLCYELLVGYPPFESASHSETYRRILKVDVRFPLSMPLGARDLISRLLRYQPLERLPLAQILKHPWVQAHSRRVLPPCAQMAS", "sequence (Q9NQS7 whole entry)": "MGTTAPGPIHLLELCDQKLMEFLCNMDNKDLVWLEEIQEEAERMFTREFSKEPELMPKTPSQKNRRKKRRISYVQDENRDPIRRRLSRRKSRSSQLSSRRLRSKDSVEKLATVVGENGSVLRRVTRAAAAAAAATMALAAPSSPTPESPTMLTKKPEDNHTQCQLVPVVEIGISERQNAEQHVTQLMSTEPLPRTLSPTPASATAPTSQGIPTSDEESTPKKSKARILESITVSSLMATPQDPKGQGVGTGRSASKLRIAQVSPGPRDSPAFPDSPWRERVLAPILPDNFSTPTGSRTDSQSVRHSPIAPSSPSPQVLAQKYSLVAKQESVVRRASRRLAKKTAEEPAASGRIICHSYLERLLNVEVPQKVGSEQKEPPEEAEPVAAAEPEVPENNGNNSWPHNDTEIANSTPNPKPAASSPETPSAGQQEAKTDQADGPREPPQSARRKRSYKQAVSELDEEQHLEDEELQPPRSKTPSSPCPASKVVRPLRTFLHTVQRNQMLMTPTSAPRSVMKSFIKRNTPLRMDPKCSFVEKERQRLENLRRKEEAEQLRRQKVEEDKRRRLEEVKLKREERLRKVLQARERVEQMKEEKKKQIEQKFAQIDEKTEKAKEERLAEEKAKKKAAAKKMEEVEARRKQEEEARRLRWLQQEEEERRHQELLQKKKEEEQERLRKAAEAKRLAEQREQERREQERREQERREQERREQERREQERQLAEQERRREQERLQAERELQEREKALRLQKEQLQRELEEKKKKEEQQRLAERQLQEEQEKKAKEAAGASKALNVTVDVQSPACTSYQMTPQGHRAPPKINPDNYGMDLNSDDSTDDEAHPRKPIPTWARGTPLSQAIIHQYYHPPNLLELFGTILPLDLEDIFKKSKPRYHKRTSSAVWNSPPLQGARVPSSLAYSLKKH", "assay": "Inhibition of recombinant human N-terminal His6-tagged Aurora-C (35-end residues)/N-terminal GST-tagged INCENP (821-end residues) expressed in baculovirus infected sf21 cells using AKRRRLSSLRA substrate in presence of [gamma33P]ATP after 10 mins by scintillation counting method"}, "[13]": {"tested_on": "NCI-H460", "assay": "Cytotoxicity against human NCI-H460 cells assessed as reduction in cell viability after 72 hrs by CCK8 assay", "type": "functional, cell-based", "conditions": "NCI-H460, 72 h"}, "[14]": {"tested_on": "MDA-MB-468", "assay": "Cytotoxicity against human MDA-MB-468 cells assessed as reduction in cell viability after 72 hrs by CCK8 assay", "type": "functional, cell-based", "conditions": "MDA-MB-468, 72 h"}, "[15]": {"tested_on": "HepG2", "assay": "Induction of apoptosis in human HepG2 cells assessed as necrotic cells at 1 uM after 48 hrs by annexin V-FITC/propidium iodide staining based flow cytometry (reference value: 2.32%)", "type": "functional"}, "[16]": {"tested_on": "Hep 3B2", "assay": "Induction of apoptosis in human Hep3B cells assessed as live cells at 1 uM after 48 hrs by annexin V-FITC/propidium iodide staining based flow cytometry (reference value: 97.9%)", "type": "functional"}, "[17]": {"tested_on": "NCI-H460", "assay": "Induction of apoptosis in human NCI-H460 cells after 48 hrs by annexin V-FITC/propidium iodide staining based flow cytometry", "type": "functional, cell-based"}, "[18]": {"tested_on": "T47D", "assay": "Downregulation of CDK4 protein expression in human T47D cells after 48 hrs by Western blot method", "type": "functional, cell-based", "method_in_brief": "(§2)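 Treated cells were lysed and CDK4 and cyclin D1 protein levels were assessed by Western blot.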"}, "[19]": {"tested_on": "T47D", "assay": "Downregulation of Cyclin-D1 protein expression in human T47D cells after 48 hrs by Western blot method", "type": "functional, cell-based", "method_in_brief": "as §2"}, "[20]": {"tested_on": "HepG2", "assay": "Downregulation of Cyclin-D1 protein expression in human HepG2 cells after 48 hrs by Western blot method", "type": "functional, cell-based", "method_in_brief": "as §2"}, "[21]": {"molecular_target": "CDK4/CDK9 (Homo sapiens) (UniProt P11802+P50750)", "sequence (P11802 whole entry, looked up)": "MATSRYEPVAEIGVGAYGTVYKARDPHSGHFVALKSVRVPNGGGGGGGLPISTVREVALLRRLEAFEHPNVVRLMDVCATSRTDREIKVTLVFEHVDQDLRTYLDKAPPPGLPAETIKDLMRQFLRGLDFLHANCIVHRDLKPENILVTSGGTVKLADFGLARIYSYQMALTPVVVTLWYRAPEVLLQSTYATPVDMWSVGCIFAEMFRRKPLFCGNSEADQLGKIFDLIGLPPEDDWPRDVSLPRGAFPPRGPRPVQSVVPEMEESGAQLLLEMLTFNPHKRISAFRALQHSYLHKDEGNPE", "sequence (P50750 whole entry, looked up)": "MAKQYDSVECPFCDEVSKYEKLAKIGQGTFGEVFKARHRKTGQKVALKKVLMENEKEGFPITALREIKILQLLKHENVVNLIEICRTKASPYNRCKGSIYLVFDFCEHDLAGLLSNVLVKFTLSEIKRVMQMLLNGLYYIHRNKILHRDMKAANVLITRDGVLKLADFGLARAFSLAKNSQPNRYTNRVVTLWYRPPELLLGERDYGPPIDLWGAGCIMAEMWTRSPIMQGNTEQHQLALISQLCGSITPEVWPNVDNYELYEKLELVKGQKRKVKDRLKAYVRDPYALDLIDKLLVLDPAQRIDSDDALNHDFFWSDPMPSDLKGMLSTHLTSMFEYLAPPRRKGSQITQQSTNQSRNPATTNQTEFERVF", "assay": "Inhibition of CDK4/CDK9 in human NCI-H460 cells assessed as reduction in Rb phosphorylation at Ser807/811 residues at 1 uM after 48 hrs by Western blot method", "type": "cell-based"}, "[22]": {"molecular_target": "Histone deacetylase 1 (Homo sapiens, UniProt Q13547)", "sequence (Q13547 whole entry)": "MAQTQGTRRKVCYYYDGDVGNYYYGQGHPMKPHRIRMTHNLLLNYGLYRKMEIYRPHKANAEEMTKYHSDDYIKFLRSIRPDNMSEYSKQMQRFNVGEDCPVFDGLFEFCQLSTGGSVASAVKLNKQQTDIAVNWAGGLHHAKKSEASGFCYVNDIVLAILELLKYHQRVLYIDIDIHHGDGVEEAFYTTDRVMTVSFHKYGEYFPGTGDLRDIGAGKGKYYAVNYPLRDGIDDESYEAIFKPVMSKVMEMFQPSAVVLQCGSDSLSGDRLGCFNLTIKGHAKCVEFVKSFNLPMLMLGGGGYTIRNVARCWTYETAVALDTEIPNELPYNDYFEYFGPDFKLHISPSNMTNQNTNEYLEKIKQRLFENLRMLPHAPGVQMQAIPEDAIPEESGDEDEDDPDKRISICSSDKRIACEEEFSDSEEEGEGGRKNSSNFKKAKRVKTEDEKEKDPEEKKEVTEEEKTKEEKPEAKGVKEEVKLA", "assay": "Inhibition of HDAC1 in human MDA-MB-231 cells assessed as increase in acetylated-histone H3 level at 1 to 5 uM after 48 hrs by Western blot method", "type": "cell-based"}, "[23]": {"tested_on": "Hep 3B2", "assay": "Induction of apoptosis in human Hep3B cells assessed as reduction in Bcl2 protein expression after 48 hrs by Western blot method", "type": "functional, cell-based", "method_in_brief": "(§3)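 Cells were treated with or without compound and control for 48 h, then lysed. Bcl-2 and cleaved caspase 3 were assessed by Western blot.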"}, "[24]": {"tested_on": "T47D", "assay": "Induction of apoptosis in human T47D cells assessed as caspase-3 cleavage after 48 hrs by Western blot method", "type": "functional, cell-based", "method_in_brief": "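Cells were treated with or without test agent, alongside a control, for 48h. They were then lysed and analysed by Western blot for Bcl-2 protein and cleaved caspase 3.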"}, "[25]": {"tested_on": "HepG2", "assay": "Induction of apoptosis in human HepG2 cells assessed as caspase-3 cleavage after 48 hrs by Western blot method", "type": "functional, cell-based", "method_in_brief": "as §3"}, "[26]": {"assay": "Half life in Sprague-Dawley rat at 20 mg/kg, iv administered as single dose by HPLC analysis", "type": "ADME, organism-based", "conditions": "in vivo"}, "[27]": {"assay": "Clearance in Sprague-Dawley rat at 20 mg/kg, ip administered as single dose by HPLC analysis", "type": "ADME, organism-based", "conditions": "in vivo"}, "[28]": {"assay": "Cmax in Sprague-Dawley rat at 20 mg/kg, po administered as single dose by HPLC analysis", "type": "ADME, organism-based", "parameters": "dose 20 mg/kg, route oral", "conditions": "in vivo"}, "[29]": {"tested_on": "4T1", "assay": "Antitumor activity against mouse Fluc-labeled 4T1 cells implanted in Balb/c mouse assessed as tumor growth inhibition at 130 mg/kg, ip administered daily for 18 days measured after 8 to 25 days by bioluminescence assay relative to control", "type": "functional", "conditions": "4T1, ip, read-out: TGI"}, "[30]": {"tested_on": "4T1", "assay": "Antitumor activity against mouse Fluc-labeled 4T1 cells implanted in Balb/c mouse assessed as reduction in tumor weight at 90 mg/kg, ip administered daily for 18 days measured after 8 to 25 days", "type": "functional, organism-based", "method_in_brief": "(§4)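 Luciferase (Fluc) reporter introduced into 4T1 cells by lentiviral transduction. Cells implanted orthotopically into mammary fat pads of female BALB/c mice aged 6–8 weeks. Once tumours averaged 100 mm3, dosing was daily by IP injection. Bioluminescence imaging was done at days 8 and 25 to reflect viable tumour cell number. Tumour weight was recorded at study end.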"}, "[31]": {"tested_on": "4T1", "assay": "Antitumor activity against mouse Fluc-labeled 4T1 cells implanted in Balb/c mouse assessed as reduction in tumor weight at 130 mg/kg, ip administered daily for 18 days measured after 8 to 25 days", "type": "functional, organism-based", "method_in_brief": "as §4"}}, "note": "The source made the active and inactive calls. The rule behind the calls is not given here.", "data": [{"smiles": "CN(C)C(=O)c1cc2cnc(Nc3ccc(NC(=O)CCCCCCC(=O)NO)cc3)nc2n1C1CCCC1", "values": [{"measurement": "Activity", "setting": "[1]", "result": 90.9, "unit": "%"}, {"measurement": "Activity", "setting": "[2]", "result": 6.38, "unit": "%"}, {"measurement": "Activity", "setting": "[3]", "result": 3.95, "unit": "%"}, {"measurement": "Activity", "setting": "[4]", "result": 0.82, "unit": "%"}, {"measurement": "Activity", "setting": "[5]", "result": 17.1, "unit": "%"}, {"measurement": "Activity", "setting": "[6]", "result": 2.57, "unit": "%"}, {"measurement": "Activity", "setting": "[7]", "result": 6.59, "unit": "%"}, {"measurement": "IC50", "setting": "[8]", "result": 1330, "unit": "nM"}, {"measurement": "Activity", "setting": "[9]", "result": "Active"}, {"measurement": "Activity", "setting": "[10]", "result": "Active"}, {"measurement": "inhibition", "setting": "[11]", "result": 72, "unit": "%"}, {"measurement": "IC50", "setting": "[12]", "result": 22, "unit": "nM"}, {"measurement": "IC50", "setting": "[13]", "result": 3780, "unit": "nM"}, {"measurement": "IC50", "setting": "[14]", "result": 1820, "unit": "nM"}, {"measurement": "Activity", "setting": "[15]", "result": 3.95, "unit": "%"}, {"measurement": "Activity", "setting": "[16]", "result": 85.8, "unit": "%"}, {"measurement": "Activity", "setting": "[17]", "result": "Dose-dependent effect"}, {"measurement": "Activity", "setting": "[18]", "result": "Dose-dependent effect"}, {"measurement": "Activity", "setting": "[19]", "result": "Dose-dependent effect"}, {"measurement": "Activity", "setting": "[20]", "result": "Dose-dependent effect"}, {"measurement": "inhibition", "setting": "[21]", "result": "Active"}, {"measurement": "inhibition", "setting": "[22]", "result": "Active"}, {"measurement": "Activity", "setting": "[23]", "result": "Active"}, {"measurement": "Activity", "setting": "[24]", "result": "Active"}, {"measurement": "Activity", "setting": "[25]", "result": "Active"}, {"measurement": "half-life", "setting": "[26]", "result": 10.8, "unit": "h"}, {"measurement": "CL/F", "setting": "[27]", "result": 210, "unit": "mL/min/kg"}, {"measurement": "Cmax", "setting": "[28]", "result": 137, "unit": "ng/mL"}, {"measurement": "inhibition in vivo at 130 mg/kg", "setting": "[29]", "result": 84.8, "unit": "%"}, {"measurement": "Activity", "setting": "[30]", "result": "Active"}, {"measurement": "Activity", "setting": "[31]", "result": "Active"}]}]}
